High-throughput results deposited in PubChem by several laboratories.
The list is not random: actives were taken first. Their share in the collection is about 1.7%.
HNF4A DNA FP = change in binding of human HNF4 alpha to DNA. P41235. HNF4a-FITC DNA binding, fluorescence polarization, 1 h. activity change, % at 10 µM. actives 0.3% (n = 360,000). AID 1224865; in the data active = activity change above about 30%, passing the limit was not always enough
IDE act = boosts human insulin-degrading enzyme activity in HEK cells | P14735 | FAbeta-B cleavage, fluorescence polarization; 0% vehicle, 100% cell-free pure enzyme wells | activation, % at 5.96 µM | actives 0.073% (n = 340,000);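 active = activation above the mean of all tested compounds plus 3 SD, set per screening campaign, cut at about 17% in these data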
TPT1 inh = C. albicans TPT1 enzyme inhibition | recombinant caTPT1, FP RNA substrate dephosphorylation | inhibition, % at 5 µM | actives 0.81% (n = 300,000);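 active = inhibition above the mean of all tested compounds plus 3 SD, set per screening campaign, cut at about 24% in these data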;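 note: plate controls were DMSO alone for no effect and ferristatin control at 100 nM for full effect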
Rpn11 block = inhibitors of human proteasome Rpn11; O00487; human 26S proteasome, Ub4-pepOG fluorescence polarization; 20S core pre-blocked with epoxomicin; inhibition, % at 20 µM; actives 0.59% (n = 360,000); AID 588493;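 active = inhibition at 20 µM, scaled to each plate's controls, above about 33%, limit read from the data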
Target sequence (O00487 whole entry, looked up): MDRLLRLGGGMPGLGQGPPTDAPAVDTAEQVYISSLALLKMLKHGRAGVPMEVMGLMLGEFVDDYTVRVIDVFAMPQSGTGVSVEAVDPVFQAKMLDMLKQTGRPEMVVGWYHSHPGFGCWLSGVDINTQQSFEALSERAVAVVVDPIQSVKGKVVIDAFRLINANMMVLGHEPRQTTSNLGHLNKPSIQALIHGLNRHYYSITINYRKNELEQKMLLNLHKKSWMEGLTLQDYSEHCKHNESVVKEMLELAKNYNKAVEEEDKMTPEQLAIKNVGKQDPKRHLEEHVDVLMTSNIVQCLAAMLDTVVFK
IDE cell inh = inhibits human insulin-degrading enzyme in HEK cells; FAbetaB cleavage, fluorescence polarization; inhibition, % at 5.59 µM; actives 0.41% (n = 320,000); AID 434962;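 active = percent inhibition above the average of all tested compounds plus 3 SD, set per screening campaign, cut at about 16% in these data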;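 note: IDE supplied by intact live HEK cells; FP after avidin binding of uncleaved biotin substrate so inhibition keeps polarization high; 0% = DMSO wells and 100% = 60 µM reference IDE inhibitor Ii1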
CSN deneddyl inh = inhibitors of human CSN-mediated cullin deneddylation. inhibition, % at 12.5 µM. AID 651999. Purified CSN, SCF-Nedd8-OG deneddylation, fluorescence polarization. actives 0.38% (n = 360,000);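 active = pattern-corrected inhibition above about 35%, with an unprinted fluorescence ratio check between 0.5 and 1.5, limit read from the data, passing the limit was not always enough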;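 note: 0% = enzyme with substrate and 100% = substrate without enzyme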
Target sequence (Q92905 whole entry, looked up, one chain of several): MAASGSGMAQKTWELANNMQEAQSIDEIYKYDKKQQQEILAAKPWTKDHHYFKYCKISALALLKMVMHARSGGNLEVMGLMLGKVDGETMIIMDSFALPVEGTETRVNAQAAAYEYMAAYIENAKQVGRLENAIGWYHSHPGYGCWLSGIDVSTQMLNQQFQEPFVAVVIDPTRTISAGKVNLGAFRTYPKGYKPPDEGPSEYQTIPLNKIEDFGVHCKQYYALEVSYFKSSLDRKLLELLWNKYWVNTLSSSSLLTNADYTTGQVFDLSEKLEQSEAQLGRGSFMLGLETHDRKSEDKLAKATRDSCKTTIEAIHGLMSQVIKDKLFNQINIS
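Material: purified human Csn5 enzyme expressed in HEK293T cells / Medium: Tris buffer pH 7.5, NaCl, DTT, Tween-20, trehalose, ovalbumin / Compound dosing: 12.5 µM single point / Schedule: 90 min incubation of compound, enzyme and substrate at room temperature / Signal: fluorescence polarization of the substrate / Control set: no-enzyme wells high, enzyme-with-substrate wells low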
Rpn11 confirm = Rpn11 inhibition confirmation, single concentration. shares compounds with Rpn11 block. purified human 26S proteasome, Ub4-pepOG fluorescence polarization; proteasome pretreated with epoxomicin. inhibition, % at 20 µM. actives 29% (n = 1,900). AID 602318
MMP-2 inh = MMP-2 (human) inhibition counter-screen; actives 4% (n = 1,900); recombinant MMP-2, FRET peptide cleavage fluorescence; inhibition, % at 20 µM; shares compounds with Rpn11 block;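 note: human MMP-2 activated beforehand with APMA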
Thrombin inh = counter-screen for RPN11 inhibitors: inhibition of bovine thrombin | bovine thrombin cleavage of Ub4-pepOG, fluorescence polarization | AID 602333 | inhibition, % at 20 µM | shares compounds with Rpn11 block | actives 13% (n = 1,900);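 active = mean inhibition at least 40% at 20 µM, or signal 3 deviations below plate average, so some actives read negative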;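 note: plate controls were thrombin with DMSO for no effect and buffer wells lacking thrombin for full effect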
* marks the source's active call; other numbers are inactive results; · = no result given. Cut-off read from the data, not from the text of the source, unless noted: active = inhibition above about 40%; inactive = the rest.

SMILES	HNF4A DNA FP	IDE act	TPT1 inh	Rpn11 block	IDE cell inh	CSN deneddyl inh	Rpn11 confirm	MMP-2 inh	Thrombin inh
Cn1c(=O)c2[nH]c(NN=Cc3cccc(Br)c3)nc2n(C)c1=O	5	-2	·	1	·	1	·	·	·
O=c1cc(-c2ccc(Cl)cc2)[nH][nH]1	1	5	-2	110*	-4	-2	-7	-28	-13
Cc1ccc2nc(/C(C#N)=C\c3cc(C)n(-c4cccc([N+](=O)[O-])c4)c3C)[nH]c2c1	1	-9	3	-6	4	6	·	·	·
O=C(CNC(=O)c1ccc(Cl)cc1)NC(CO)c1ccccc1 (stereo not given)	0	-1	-2	2	-4	-4	·	·	·
CCCn1c(NC(=O)C2COc3ccccc3O2)nc2ccccc21 (stereo not given)	-7	3	-6	104*	8	0	5	-2	7
Cn1c(=O)oc2cc(S(=O)(=O)N3CCN(c4ccccc4F)CC3)ccc21	8	-4	7	48*	3	18	71*	-35	16
CCc1nc2c(OCc3ccc(Cl)cc3)cccn2c1N(C=O)Cc1ccc(OC)cc1	-2	·	·	4	·	-2	·	·	·
Cc1ccc(NC(=O)N2C3CCCC2CC(NC(=O)C(C)(C)C)C3)cc1 (stereo not given)	2	0	-1	0	4	4	·	·	·
Cc1ccc(S(=O)(=O)N2CCN(C(=O)COC(=O)/C=C/c3ccc([N+](=O)[O-])cc3)CC2)c(C)c1	18	6	·	65*	-5	-6	-1	-4	-4
Cc1[nH]nc2c1C(c1ccc(-c3ccc(Cl)cc3)o1)C(C#N)=C(N)O2 (stereo not given)	3	-6	2	-22	5	-2	·	·	·
CS(=O)(=O)c1cc(C(=O)O)cc(NCc2ccccc2)c1Oc1ccccc1	3	·	·	-2	·	0	·	·	·
Fc1ccc(Nc2nc(-c3ccncc3)nc3ccccc23)cc1F	19	-1	-2	80*	6	8	17	-18	-23
O=C1c2c(-c3ccc(Br)cc3)noc2CCN1Cc1cn(-c2ccccc2)nn1	3	·	·	·	·	2	·	·	·
CCc1ccc(OC(C)C(=O)Nc2ccc(S(=O)(=O)Nc3nccs3)cc2)cc1 (stereo not given)	8	-4	-4	-2	-10	2	·	·	·
COc1cccc(NC(=O)CN(C)C(=O)c2cc(-c3ccco3)nc3ccccc23)c1	-3	0	0	-2	3	11	·	·	·
C#CCOCCOCCOCCNc1nc(N2CCN(C(=O)CCCCCCCCCCNC(=O)Cn3cc(C[C@@H](C)O)nn3)CC2)nc(N2CCN(C(=O)CCCCCCCCCCNC(=O)[C@@H](CCC(=O)O)n3cc(CCCCCN)nn3)CC2)n1	1	1	-2	0	1	-4	·	·	·
O=C(O)c1ccc(N=Nc2c(O)ccc3ncccc23)cc1	-24	39*	-17	47*	-33	34	0	-10	-16
CCOc1ccc(Cl)cc1/C=N/NC(=O)c1ccccc1	0	0	5	15	0	-4	·	·	·
CCOC(=O)Cn1c(=NC(=O)c2ccc([N+](=O)[O-])s2)sc2ccccc21	26	-2	2	44*	-2	-3	-5	-39	-75
CCOc1cc(/C=C2\SC(=O)N=C2N)ccc1O	12	-9	15	51*	7	14	22	2	1
COc1ccc(C2CC(c3ccccc3)=NN2C(=O)COC(=O)c2ccc(Cl)nc2)cc1 (stereo not given)	-2	9	-1	42*	7	0	8	-33	-34
O=c1cc(-c2ccc(Cl)c(Cl)c2)[nH][nH]1	0	7	8	-4	3	-1	·	·	·
CC1(C(=O)NCc2ccc(Cl)c(Cl)c2)Oc2ccccc2NC1=O (stereo not given)	-2	3	2	2	-5	-4	·	·	·
CC(C)CC1(C)NC(=O)N(CC(=O)Nc2ccccc2Br)C1=O (stereo not given)	4	2	·	-2	-3	-1	·	·	·
Nc1c(/C=C2\C=Nc3ccccc32)c(=O)nc2sc(CC(=O)N3CCOCC3)nn12	4	5	5	15	3	4	·	·	·
SMILES	HNF4A DNA FP	IDE act	TPT1 inh	Rpn11 block	IDE cell inh	CSN deneddyl inh	Rpn11 confirm	MMP-2 inh	Thrombin inh
CC(=O)c1cccc(NC(=O)C2CC(=O)N(c3cccc(C)c3C)C2)c1 (stereo not given)	-1	5	0	93*	0	1	-9	-27	-7
CC(C)Cc1nnc(NC(=O)Cc2cccs2)s1	23	-2	18	52*	0	26	81*	31	39
Cc1c2ccncc2cc2c1[nH]c1ccccc12	9	-6	·	27	·	11	·	·	·
CC1(C)C(=O)NCCN1C(=O)CC1C(=O)NCCN1Cc1cccc(C(F)(F)F)c1 (stereo not given)	4	8	-5	0	5	3	·	·	·
Cc1cc(C(=O)NC2CCCc3ccccc32)c(C)o1 (stereo not given)	4	8	1	-1	3	-4	·	·	·
Cc1nn(C)c(C)c1N1C(=O)c2cccc3c(N)ccc(c23)C1=O	-91	12	-106	-243	7	-72	·	·	·
CCOC(=O)c1c(NC(=S)Nc2ccccc2)sc2c1CC(C)(C)SC2	12	-2	22	42*	-2	18	8	81*	-11
c1coc(-c2nnc(SCc3nc4ccccc4[nH]3)o2)c1	28	-6	7	46*	5	24	-3	-1	-12
Cc1cccc(Nc2nc(C)cc(C)c2C#N)c1	-3	3	-4	-4	0	-2	·	·	·
CC(C)c1ccc(OCC(=O)Nc2ccc3oc(=O)ccc3c2)cc1	2	0	-5	0	-1	-6	·	·	·
Cn1cnnc1SCC(=O)Nc1ccc2nc(SCc3ccccc3)sc2c1	1	0	0	64*	1	2	-7	-8	-6
Cc1c(C(=O)N2CCOCC2)sc(NC(=O)c2ccc3c(c2)OCO3)c1C#N	5	-2	4	41*	0	10	-4	5	-17
Cc1ccccc1NC(=O)c1cc(C(=O)c2cc(Cl)ccc2O)cn(-c2ccccc2C)c1=O	7	5	12	47*	5	0	11	-79	-17
